The target of the test is angiotensin-converting enzyme 2 (ACE2) (Homo sapiens, UniProt Q9BYF1). In words: SPR. It is filed as binding. The method, boiled down:
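Nitrilotriacetic acid (NTA) sensor chip surface primed and charged with Ni2+ by sequential injection of 200 mM imidazole and 40 mM NiCl2. His6-tagged ACE2 protein at 20 μg/mL captured on the chip, with test compound as analyte. Supporting ACE2h cell membrane chromatography: 10.0 mm × 2.0 mm column, 37 °C, 0.2 mL/min, 2 mM phosphate-buffered saline (pH 7.4), detection at 284 nm.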

Chain of angiotensin-converting enzyme 2 (ACE2) (Q9BYF1 18-805): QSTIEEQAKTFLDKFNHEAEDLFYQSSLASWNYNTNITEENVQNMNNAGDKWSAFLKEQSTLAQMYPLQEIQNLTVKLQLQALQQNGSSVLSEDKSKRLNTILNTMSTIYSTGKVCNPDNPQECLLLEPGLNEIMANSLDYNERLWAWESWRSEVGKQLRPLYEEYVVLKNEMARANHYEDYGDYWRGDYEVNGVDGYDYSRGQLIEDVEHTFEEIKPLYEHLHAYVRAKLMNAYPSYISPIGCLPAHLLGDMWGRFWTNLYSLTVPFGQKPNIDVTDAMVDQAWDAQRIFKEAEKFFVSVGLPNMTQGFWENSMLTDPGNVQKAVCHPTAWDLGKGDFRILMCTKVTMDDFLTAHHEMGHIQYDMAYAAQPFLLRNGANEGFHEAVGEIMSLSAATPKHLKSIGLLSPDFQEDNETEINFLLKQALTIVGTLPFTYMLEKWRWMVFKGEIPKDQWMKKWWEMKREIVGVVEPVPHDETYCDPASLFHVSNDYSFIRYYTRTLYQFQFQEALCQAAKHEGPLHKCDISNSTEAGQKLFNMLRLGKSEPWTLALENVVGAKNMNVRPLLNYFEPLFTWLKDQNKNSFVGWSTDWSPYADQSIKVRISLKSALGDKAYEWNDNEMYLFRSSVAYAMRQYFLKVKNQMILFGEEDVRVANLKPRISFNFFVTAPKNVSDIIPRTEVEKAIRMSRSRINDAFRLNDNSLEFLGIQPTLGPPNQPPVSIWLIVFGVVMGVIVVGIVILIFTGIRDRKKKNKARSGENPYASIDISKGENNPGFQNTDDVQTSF

Usually Kd stands for a measure of binding affinity in units of concentration. Compound `CN1CCCC(n2nc(Cc3ccc(Cl)cc3)c3ccccc3c2=O)CC1` (stereo not shown) [azelastine] returned a Kd of 258 nM.

The values are drawn from PMC8144927 (Virology, 2021).
